This is an account of results in PubChem BioAssay.

Test [1] can be described thus: inhibitors of TNFa-induced NFkB p65 translocation, primary screen, imaging, HUVEC, MLSMR starter and 10KST1 sets (AID 438;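 active means inhibition above 20% together with a positive visual image hit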;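 further: compound added about 3h40 before a 20 min TNFalpha stimulation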;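 on inhibition: signal is the nuclear over cytoplasmic p65 intensity ratio per well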). The conditions noted are these: HUVEC TNFa-induced p65 nuclear translocation; cell count: measured here: nuclei count (cytotoxicity indicator), at 2.08 µM; inhibition: at 2 µM, stronger effect = higher value, 0% TNFa-plus-vehicle, 100% no-TNFa wells.
Test [2] in a line: inhibitors of E-selectin induction by TNFa, primary screen, imaging, HUVEC, immunofluorescence, MLSMR starter and 10KST1 sets (AID 487;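 active means visually confirmed hit in the image check and inhibition above 20%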;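 on inhibition: signal is fraction of cell area covered by stained E-selectin grains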;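 on nuclei count: 100% = median nuclei count of all wells on the same plate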). As to conditions: HUVEC TNFalpha-induced E-selectin immunofluorescence imaging, at 2 µM; inhibition: stronger effect = higher value; nuclei count: measured here: cell number, toxicity.
The nature of test [3]: DUSP6 inhibitors restoring Erk phosphorylation by chemical complementation, primary imaging in DUSP6-transfected HeLa (AID 609).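 On inhibition: phospho-Erk level distribution per well compared with pooled transfected vehicle control wells.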 As to conditions: HeLa MKP-3 transfected, phospho-Erk imaging KS statistic, at 10 µM, cells stimulated with TPA for 15 min.
Test [4] deals with Dual specificity protein phosphatase 6 (Homo sapiens) (UniProt Q16828). Described as above. The conditions noted are these: HeLa MKP-3 transfected, phospho-Erk imaging KS statistic; at 10 µM; stronger effect = higher value; cells stimulated with TPA for 15 min.
Sequence of Dual specificity protein phosphatase 6 (Homo sapiens) (Q16828 whole entry, looked up): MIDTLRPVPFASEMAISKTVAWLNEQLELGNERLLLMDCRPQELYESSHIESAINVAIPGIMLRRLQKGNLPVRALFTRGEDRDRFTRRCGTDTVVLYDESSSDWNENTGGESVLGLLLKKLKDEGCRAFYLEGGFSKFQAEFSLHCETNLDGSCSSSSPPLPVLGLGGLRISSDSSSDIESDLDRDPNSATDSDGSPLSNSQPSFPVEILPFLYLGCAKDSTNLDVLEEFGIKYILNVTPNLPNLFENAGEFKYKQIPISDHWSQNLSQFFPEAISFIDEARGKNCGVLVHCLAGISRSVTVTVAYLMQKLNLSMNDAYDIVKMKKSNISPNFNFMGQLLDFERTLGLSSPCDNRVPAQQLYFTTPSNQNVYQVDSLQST
For test [5], the target named is Voltage-gated potassium channel subunit beta-2 (Rattus norvegicus) (UniProt P62483). The experiment in a line: KvBeta enzyme negative modulators, primary screen, biochemical, NADPH fluorescence (AID 622;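 active means fluorescence slope higher than the sample average by over 3 SD, cut at about -0.22 in these data, passing the limit was not always enough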;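 further: slope of raw intensity against log time taken from 70 to 1610 s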). As to conditions: recombinant KvBeta, 4-cyanobenzaldehyde reduction, at 10 µM, stronger effect = higher value.
Sequence of Voltage-gated potassium channel subunit beta-2 (Rattus norvegicus) (P62483 whole entry, looked up): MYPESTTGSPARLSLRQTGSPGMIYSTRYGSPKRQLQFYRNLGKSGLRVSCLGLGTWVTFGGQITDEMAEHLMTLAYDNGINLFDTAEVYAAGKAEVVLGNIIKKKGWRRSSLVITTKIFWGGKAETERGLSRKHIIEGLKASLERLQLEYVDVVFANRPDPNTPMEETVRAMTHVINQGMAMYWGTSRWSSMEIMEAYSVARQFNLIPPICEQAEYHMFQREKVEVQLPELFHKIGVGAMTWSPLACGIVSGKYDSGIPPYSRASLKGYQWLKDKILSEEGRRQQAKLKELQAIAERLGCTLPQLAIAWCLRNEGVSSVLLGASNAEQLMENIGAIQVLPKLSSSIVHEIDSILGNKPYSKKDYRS
The target is the same in test [6]. The experiment in a line: KvBeta positive modulators, primary screen, biochemical, NADPH fluorescence (AID 623;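 active means NADPH fluorescence slope more negative than the mean of all samples by about 3 SD, 99.7% confidence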;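 further: fluorescence intensity change per second fitted from 20 to 320 s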). The conditions noted are these: Recombinant KvBeta, NADPH fluorescence decrease slope, 10 min; at 10 µM; stronger effect = lower value.
Test [7] has as its target Alpha-2C adrenergic receptor (Homo sapiens) (UniProt P18825). The test can be described thus: modulators of alpha2C/GIRK thallium flux, primary screen, cell-based, HEK293 alpha2C/GIRK1/2 (AID 624;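 active means fluorescence slope after compound addition differing from the mean of all screened samples at 99.7% confidence, in either direction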;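 further: slope of fluorescence ratio to pre-addition baseline per second over 15 to 24 s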). The conditions noted are these: thallium flux BTC fluorescence, at 10 µM, actives lie on both sides.
A short description of test [8]: inhibitors of larval lipid processing in zebrafish, primary screen, whole organism, PED6 fluorescence, gall bladder and intestine (AID 686;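 active means a full or partial loss of lipid-probe fluorescence in the fish gall bladder, intestine or both, judged by eye; inactive means no fluorescence loss, or compound toxic to the fish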;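 further: larvae 5 to 7 days old with five fish per well; signal comes from phospholipase A2 cleavage of quenched PED6 carried via bile; overnight exposure to compound and PED6 before scoring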). The conditions noted are these: Zebrafish larvae PED6 lipid processing, fluorescence scoring; screened at 20 µM (by protocol). The essentials: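 Also added: quenched phospholipase substrate PED6, 100 nM final, ingested by larvae; System: zebrafish larvae, 5-7 d; Quantity: 5 larvae per well; Compound: 20 µM single dose; Schedule: overnight compound and PED6 incubation; Read-out: visual per-well fluorescence inhibition score; Measured by: By-eye fluorescence microscopy; Medium: E3.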

A short description of test [9]: inhibitors of Chlamydomonas gravitaxis, primary screen, whole organism, Chlamydomonas reinhardtii, WT vs cilia-less mutant, absorbance, 96-well (AID 463189;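 active means inhibition at or above 50% relative to wild type and mutant plate controls; inactive means inhibition below 50%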;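 further: 0% = wild type cc124 cells in DMSO and 100% = ciliumless bld1 mutant cells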). As to conditions: OD600 absorbance, 2 days, at 10 µM, stronger effect = higher value.
[10] abbreviates: measured here: cell density z-score.
The mark [11] stands for this setting: measured here: nuclear c-Myc green intensity z-score.
Where [12] appears, read: measured here: nuclear pErk red intensity z-score, stronger effect = higher value.

Activity calls are given as the source filed them.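 How the source made its calls, unless noted: active means compounds giving at least 50% inhibition in the cell-based MKP-3 phosphatase rescue imaging test; inactive means the rest.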

Sequence of Alpha-2C adrenergic receptor (Homo sapiens) (P18825 whole entry, looked up): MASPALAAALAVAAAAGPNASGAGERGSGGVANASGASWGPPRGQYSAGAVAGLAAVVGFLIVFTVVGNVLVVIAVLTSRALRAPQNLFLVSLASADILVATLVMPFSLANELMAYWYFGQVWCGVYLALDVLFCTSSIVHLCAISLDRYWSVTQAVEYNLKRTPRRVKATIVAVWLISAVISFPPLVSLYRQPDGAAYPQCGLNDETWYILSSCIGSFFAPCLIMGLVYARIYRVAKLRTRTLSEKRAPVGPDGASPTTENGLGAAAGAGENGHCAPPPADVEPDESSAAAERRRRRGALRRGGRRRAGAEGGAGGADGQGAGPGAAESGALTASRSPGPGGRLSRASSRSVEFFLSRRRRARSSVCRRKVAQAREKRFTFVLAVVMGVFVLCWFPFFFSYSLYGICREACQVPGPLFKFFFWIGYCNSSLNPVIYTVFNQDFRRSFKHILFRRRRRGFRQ

`Cc1cc2c(c(=O)n1CC1CCCO1)C(c1ccc3c(c1)OCO3)C(C#N)=C(N)O2` (stereo unspecified): the cell count in [1] stood at 430. The inhibition (as a rule, the relative decrease from the control value, in per cent) was -3.9% (inactive) in [1], -118% (inactive) in test [2], -2.91% (inactive) in test [4] and -9.27% (inactive) in [9]. Further, in [2], the nuclei count is 138%. Further, the z-score is -0.219 in [3] (setting [10]), 0.61 in test [3] (setting [11]) and 1.43 in test [3] (setting [12]). The fluorescence slope in [5] is -0.369 (inactive). Also, the NADPH fluorescence slope in [6] was -4.9e-05 (inactive). The slope in [7] was 0.00655 (inactive). Besides, the molecule was classed as inactive in test [8].

On to `Cc1ccc(OCC(=O)N2CCC(N3CCCCCC3)CC2)cc1`, for which the cell count in test [1] was 387. Moreover, the inhibition is -12% (inactive) in [1], -349% (inactive) in test [2], 9.39% (inactive) in test [4] and 4.12% (inactive) in test [9]. Further, the nuclei count in test [2] came to 176%. For the same molecule, the z-score in test [3] (setting [10]) was -0.193; in [3] (setting [11]), 0.541; in [3] (setting [12]), -0.692. For the same molecule, the fluorescence slope in test [5] was -0.391 (inactive). For the same molecule, the NADPH fluorescence slope in test [6] is -2.1e-05 (inactive). Also, the slope in [7] is 0.00447 (inactive). Moreover, in test [8], the molecule was classed as inactive.

As for `CCCCn1c(O)c(C=NCCCN(C)C)c(=O)[nH]c1=O`, the cell count in [1] came to 445. The inhibition in test [1] was 4.1% (inactive); in test [2] it was -38.4% (inactive); in test [4], 4.25% (inactive); in test [9] it was 10.3% (inactive). In addition, the nuclei count in test [2] came out at 117%. Further, the z-score was 1.16 in [3] (setting [10]), -1.01 in test [3] (setting [11]) and -0.649 in test [3] (setting [12]). In addition, the fluorescence slope in test [5] is -0.44 (inactive). Further, in [6], the NADPH fluorescence slope is 2.3e-06 (inactive). Further, the slope in [7] was 0.0074 (inactive). Further, in [8], the call was inactive.

As for `N#Cc1ccc(-c2cccnc2)nc1SCC(=O)Nc1sc2c(c1C#N)CCC2`, the cell count in [1] worked out at 539. In addition, the inhibition in test [1] is -25.4% (inactive); in test [2], -101% (inactive); in test [4], -9.66% (inactive); in test [9] it was -0.076% (inactive). The nuclei count in test [2] amounted to 144%. Besides, the figures for the z-score in [3] (setting [10]), in [3] (setting [11]) and in [3] (setting [12]) were 0.414, 0.682 and 0.527, respectively. For the same molecule, the fluorescence slope in test [5] was -0.501 (inactive). Further, the NADPH fluorescence slope in test [6] is -5.3e-05 (inactive). Moreover, the slope in test [7] was 0.00453 (inactive). Besides, the result in test [8] was inactive.

In the case of `COc1cccc(-c2nnc3sc(-c4ccccc4)nn23)c1`, in test [1], the cell count worked out at 659. The inhibition in [1] is 1.9% (inactive); in [2] it was -40.1% (inactive); in [4], -15% (inactive); in [9], -5.58% (inactive). Besides, in test [2], the nuclei count was determined as 160%. Moreover, the z-score in [3] (setting [10]) is -2.38; in [3] (setting [11]) it was 2.05; in test [3] (setting [12]), 2. In addition, the fluorescence slope in test [5] was -0.424 (inactive). Further, in test [6], the NADPH fluorescence slope was -0.000144 (inactive). Also, in [7], the slope was 0.00489 (inactive). The call in [8] was inactive.

Turning to `Cc1c(-c2cccs2)[n+](=O)c2c(n1[O-])CCCC2`, the cell count in test [1] stood at 431. Moreover, the inhibition was -16.7% (inactive) in test [1], -128% (inactive) in test [2], 15% (inactive) in [4] and 15.1% (inactive) in test [9]. In [2], this molecule registered a nuclei count of 164%. The z-score is 1.59 in [3] (setting [10]), -0.562 in [3] (setting [11]) and -0.0919 in [3] (setting [12]). Also, the fluorescence slope in test [5] is -0.419 (inactive). The NADPH fluorescence slope in test [6] was -1.1e-05 (inactive). The slope in [7] was 0.0072 (inactive). In test [8], the call was inactive.

With `COc1cccc(OC)c1-c1nn2c(-c3ccco3)nnc2s1`, the cell count in test [1] is 630. Besides, the inhibition in test [1] is -5.2% (inactive); in test [2], -86.6% (inactive); in test [4], 10.1% (inactive); in test [9] it was 5.78% (inactive). For the same molecule, in [2], the nuclei count was found to be 172%. Also, the z-score in [3] (setting [10]) was 0.253; in test [3] (setting [11]), 0.886; in test [3] (setting [12]), -0.677. Besides, the fluorescence slope in [5] was -0.431 (inactive). Further, the NADPH fluorescence slope in test [6] was -0.000166 (inactive). In addition, in test [7], the slope is 0.00439 (inactive). For the same molecule, in test [8], the result was inactive.
